Experimental data gathered from unrelated publications.
Target: Tyrosine-protein kinase Fgr (FGR, Homo sapiens, UniProt P09769)

For `O=C(NCC1CCOCC1)c1n[nH]cc1NC(=O)c1c(F)cccc1F`, the remaining binding was 100% (binding, competition with immobilised ligand; 1 µM).
`c1cnn2ncc(-c3ccnc(N4CCC45COC5)n3)c2c1` has a remaining binding of 100% (binding; 1 µM).
`C[C@@H](c1ccc(-n2cnc3c(N)ncnc32)cc1)N1CCc2nn(C)c(Cc3ccccc3)c2C1=O` gave a remaining binding of 81% (binding, competition with immobilised ligand; 0.1 µM).
`COCCOc1nc(-c2ccc(Cl)nc2)nc2c1CN(C(=O)c1ncn3ccccc13)CC2` gave a remaining binding of 100% (cell-free assay, competition with immobilised ligand; 0.1 µM).
With `COc1ccnn2ncc(-c3ccnc(N(C)C)n3)c12` the remaining binding was 76% (binding; 1 µM).
With `O=C(NCCCN1CCOCC1)c1ccc(Nc2nccc(-c3cc4ccccc4s3)n2)cc1` the remaining binding was 79% (cell-free assay, competition with immobilised ligand; 1 µM).
`Cc1noc([C@H]2C[C@@H](c3ccc(C(F)(F)F)cc3)CN(C(=O)N3CCS(=O)(=O)C3)C2)n1` gave a remaining binding of 100% (cell-free assay, competition with immobilised ligand; 1 µM).
`CNC(=O)[C@@H]1CC[C@@H](n2c(-c3ccc4cnccc4c3)nc3ccc(C(=O)NCc4cccc(C(N)=O)c4)cc32)C1` has a remaining binding of 100% (binding, competition with immobilised ligand; 1 µM).
With `C[C@@H]1CCN(c2nccc(-c3cnn4ncccc34)n2)C1` the remaining binding was 100% (binding; 1 µM).
With `CNCc1ccccc1-c1csc([C@@H](C)Nc2nc(C)nc3cc(OC)c(OC)cc23)c1` the remaining binding was 100% (cell-free assay, competition with immobilised ligand; 1 µM).
`FC(F)(F)Oc1cccc(-c2cnc3ccc(-c4ccncc4)nn23)c1` has a remaining binding of 69% (cell-free assay, competition with immobilised ligand; 5 µM).
`N[C@@H]1CCN(c2nccc(-c3cnn4ncccc34)n2)C1` has a remaining binding of 100% (binding; 1 µM).
`C[C@H](c1cccc(C#N)c1)n1cc(Cl)cc(C(N)=O)c1=N` gave a remaining binding of 80% (cell-free assay, competition with immobilised ligand; 1 µM).
`O=C(c1ccc(Nc2ncc(Cl)c(-c3ccc(Cl)s3)n2)cc1)N1CCC(N2CCCC2)CC1` has a remaining binding of 96% (cell-free assay, competition with immobilised ligand; 1 µM).
For `Nc1ncc2c(n1)-c1c([nH]c3ccc(C#CC4CC4)cc13)CCCC2`, the remaining binding was 100% (binding, competition with immobilised ligand; 1 µM).
`CN(C)c1nccc(-c2cnc3ncccn23)n1` has a remaining binding of 100% (binding; 1 µM).
For `COc1cnc(Nc2cccc(S(N)(=O)=O)c2)nc1N1CCN(c2ccccc2)C(=O)C1`, the remaining binding was 100% (binding, competition with immobilised ligand; 1 µM).
`C[C@@H]1CN(c2cc(-c3nn(C)c4ccc(OC5(C)CC5)cc34)ncn2)C[C@H](C)O1` has a remaining binding of 90% (cell-free assay, competition with immobilised ligand; 1 µM).
The remaining binding of `O=C(c1ccc(Nc2ncc(Cl)c(-c3cc4ccccc4s3)n2)cc1)N1CCC(N2CCCC2)CC1` is reported as 92% (cell-free assay, competition with immobilised ligand; 1 µM).
`CN(C)c1ncc(F)c(-c2cnn3ncccc23)n1` gave a remaining binding of 88% (binding; 1 µM).
`CC(=O)Nc1c(C(C)=O)c(=O)n(C)c2nc(-c3ccc(Cl)cc3Cl)c(-c3ccc(Cl)cc3)cc12` has a remaining binding of 100% (cell-free assay, competition with immobilised ligand; 1 µM).
